Test results: publication PMC3437246 (Biochemistry, 2012)
Read-outs that look alike come from different tables or passages of the source.

Key:
wt RB69pol = wt RB69pol (Escherichia phage RB69, UniProt Q38087, D222A/D327A); format: biochemical, bacteriophage RB69; conditions: template tC°; for kpol: 23°C, 10 mM Mg2+
Outline: (§1)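 Single-turnover rapid quench was run at 23°C in 66 mM Tris-HCl pH 7.4 using exonuclease-deficient RB69pol. Enzyme plus 5'-32P primer/tC° template was mixed with Mg2+ and varying dNTP for 5 ms to 1 min (final 1 μM enzyme, 90 nM P/T, 10 mM Mg2+). Reactions were EDTA-quenched and resolved on 8 M urea PAGE. kobs came from single-exponential fits, then kpol and Kd,app from a hyperbolic fit; efficiency is kpol/Kd,app.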

RB69pol Y567A mutant = RB69pol Y567A mutant (Escherichia phage RB69, UniProt Q38087, D222A/D327A/Y567A); format: biochemical, bacteriophage RB69; conditions: for Kpol/Kd,app / kpol: Y567A mutant, template tC°; for kpol: 23°C, 10 mM Mg2+
RB69pol Y567A mutant, sequence (Q38087 whole entry D222A/D327A/Y567A): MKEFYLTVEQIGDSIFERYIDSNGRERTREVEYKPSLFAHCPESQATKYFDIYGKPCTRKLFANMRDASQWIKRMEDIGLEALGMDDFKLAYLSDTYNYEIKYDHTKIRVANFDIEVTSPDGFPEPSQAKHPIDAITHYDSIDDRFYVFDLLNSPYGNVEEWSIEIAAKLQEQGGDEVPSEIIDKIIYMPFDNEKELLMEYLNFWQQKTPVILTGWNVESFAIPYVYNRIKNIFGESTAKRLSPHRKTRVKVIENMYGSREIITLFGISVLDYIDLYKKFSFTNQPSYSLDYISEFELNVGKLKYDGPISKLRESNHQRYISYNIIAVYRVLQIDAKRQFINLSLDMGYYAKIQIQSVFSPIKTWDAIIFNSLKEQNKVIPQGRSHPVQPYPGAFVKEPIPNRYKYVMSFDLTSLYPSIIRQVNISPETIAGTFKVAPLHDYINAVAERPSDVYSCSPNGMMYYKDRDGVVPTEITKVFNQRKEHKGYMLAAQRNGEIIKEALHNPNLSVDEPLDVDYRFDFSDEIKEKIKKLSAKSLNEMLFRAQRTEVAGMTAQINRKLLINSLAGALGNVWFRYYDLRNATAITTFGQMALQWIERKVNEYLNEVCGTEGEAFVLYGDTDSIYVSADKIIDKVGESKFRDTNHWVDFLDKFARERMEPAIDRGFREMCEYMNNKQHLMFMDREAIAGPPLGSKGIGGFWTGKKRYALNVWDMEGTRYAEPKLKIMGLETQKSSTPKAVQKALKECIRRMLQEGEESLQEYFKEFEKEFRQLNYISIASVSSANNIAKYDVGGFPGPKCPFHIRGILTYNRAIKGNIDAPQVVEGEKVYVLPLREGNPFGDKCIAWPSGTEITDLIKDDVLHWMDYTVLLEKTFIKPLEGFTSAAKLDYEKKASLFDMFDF
Outline: as §1

Y567A-P/T binary complex = Y567A-P/T binary complex (Escherichia phage RB69, UniProt Q38087, D222A/D327A/Y567A); assay: Equilibrium fluorescence titration of dNTP opposite tC°; format: binding, bacteriophage RB69; conditions: 1mM dNTP added to Y567A-P/T binary complex
Y567A-P/T binary complex, sequence (Q38087 whole entry D222A/D327A/Y567A, one chain of several): as the sequence (Q38087 whole entry D222A/D327A/Y567A) above
Outline: (§2)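 Exonuclease-deficient (D222A/D327A) RB69pol, wild type or Y567A, was expressed in E. coli BL21(DE). Enzyme at 1 μM was mixed with 300 nM 3'-dideoxy (ddC) terminated 13/18mer P/T carrying tC° at template position n, in 66 mM Tris-HCl pH 7.4 with 10 mM MgSO4 at 23°C. Excitation was 364 nm and emission was scanned 380–700 nm. Spectra were corrected for enzyme and buffer fluorescence.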

Y567A RB69pol mutant = Y567A RB69pol mutant (Escherichia phage RB69, UniProt Q38087, D222A/D327A/Y567A); assay: Stopped-flow fluorescence of tC° quenching on dGTP binding; parameters: species or system bacteriophage RB69
Y567A RB69pol mutant, sequence (Q38087 whole entry D222A/D327A/Y567A): as above

[1] = target: T1, wt RB69pol-P/T binary complex (Escherichia phage RB69, UniProt Q38087, D222A/D327A); assay: as above; parameters: species or system bacteriophage RB69; conditions: full quenching within instrument dead-time (< 2 ms)
T1 sequence (Q38087 whole entry D222A/D327A, one chain of several): as the sequence (Q38087 whole entry D222A/D327A/Y567A) above, with A567Y counted along it

[2] = target: T1, wt RB69pol-P/T binary complex; assay: Equilibrium fluorescence titration of dNTP opposite tC°; format: binding, bacteriophage RB69; conditions: 1mM dNTP added to wt RB69pol-P/T binary complex
Outline: as §2

wt RB69pol, sequence (Q38087 whole entry D222A/D327A): as the sequence (Q38087 whole entry D222A/D327A/Y567A) above, with A567Y counted along it

SMILES	Kpol/Kd,app (wt RB69pol) [M⁻¹ s⁻¹]	fold difference in kpol between dGMP and dAMP (wt RB69pol) [fold]	kpol (wt RB69pol) [s⁻¹]	kpol (wt RB69pol; listed as dAMP) [s⁻¹]	fold increase of incorporation efficiency opposite tC° (RB69pol Y567A mutant; Y567A mutant relative to wt RB69pol) [fold]	Kpol/Kd,app (RB69pol Y567A mutant) [M⁻¹ s⁻¹]	kpol (RB69pol Y567A mutant) [s⁻¹]	kpol (RB69pol Y567A mutant; listed as dAMP) [s⁻¹]	quenching of tC° fluorescence (Y567A-P/T binary complex)	rate of tC° fluorescence quenching (Y567A RB69pol mutant) [s⁻¹]	rate of tC° fluorescence quenching [1]	quenching of tC° fluorescence [2]
Nc1ncnc2c1ncn2[C@H]1C[C@H](O)[C@@H](COP(=O)(O)OP(=O)(O)OP(=O)(O)O)O1 [dATP]	3500	40	6 ± 0.2	6	200	700000	180 ± 10	180	~15%			
Nc1nc2c(ncn2[C@H]2C[C@H](O)[C@@H](COP(=O)(O)OP(=O)(O)OP(=O)(O)O)O2)c(=O)[nH]1 [dGTP]	1.8e+06		250 ± 7			4.3e+07	170 ± 10		about 30%	> 500	greater than 500 s^−1	about 30%
